Data on 73 sequences can be found in the array DNA melting data of Ke et al. (doi:10.1101/2024.01.08.574731).

Data set [1] can be described thus: folding enthalpy; higher = less favourable; fluorescence melt of hairpins on a sequencing array, two-state fit. The following applies: sodium 0.088 M. The method, boiled down: (§1)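 To match UV melts, fitted temperatures were raised by 9.35 °C. These fits were bootstrapped two-state models that gave melting temperature and folding enthalpy, combined by inverse variance over four replicates. The input was normalised Cy3 fluorescence of library hairpins with annealed Cy3 and quencher oligos on a sequenced MiSeq flow cell, imaged in 50 mM Na-HEPES pH 8.0, 25 mM NaCl in 2.5 °C steps up to 60 °C.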

Data set [2] can be described thus: melting temperature; fluorescence melt of hairpins on a sequencing array, two-state fit, raised by 9.35 °C to match UV melts. Particulars: sodium 0.088 M. The method, boiled down: as §1

Regarding GGATCAGGAAACTAATCC ((((.((....)).)))), the folding enthalpy in data set [1] was -12.9 kcal/mol. In addition, the Tm in data set [2] was 26.2 °C.
The matching figures for GGATCAGGAAACTGACCC ((.((((....)))).)): -27.7 kcal/mol and 41.4 °C.
As to GGATCAGGAAACTGATCC (((((((....))))))), the folding enthalpy in data set [1] was -44.2 kcal/mol. Moreover, the Tm in data set [2] is 64.5 °C.
In the case of GGATCCCGAAAGGGTCC (((.(((....)))))), in data set [1], the folding enthalpy was -27.8 kcal/mol. Further, the Tm in data set [2] came to 60.1 °C.
In the same order, the values of GGATCCGAAAGGACGTCC ((((((....)))..))) are -13.8 kcal/mol and 31.9 °C.
In the same order, the values of GGATCCGAAAGGACTTCC ((((((....)))..))) are -19.5 kcal/mol and 37.5 °C.
The matching figures for GGATCCGAAAGGAGCTCC ((((((....)))..))): -13.4 kcal/mol and 44.2 °C.
As to GGATCCGAAAGGAGTCC ((((((....))).))), the folding enthalpy in data set [1] was -18.5 kcal/mol. The Tm in data set [2] came out at 47.9 °C.
In the case of GGATCCGGAAACAGATCC (((((.(....).))))), in data set [1], the folding enthalpy is -33.1 kcal/mol. For the same sequence, the Tm in data set [2] is 41.6 °C.
In the same order, the values of GGATCGCCGAAAGGCTCC (((..(((....)))))) are -11 kcal/mol and 30.4 °C.
With GGATCGGGAAACTGGTCC (((.(.(....).).))), the folding enthalpy in data set [1] was -30.4 kcal/mol. The Tm in data set [2] was found to be 39.2 °C.
As to GGATCTCCGAAAGGATCC (((..(((....)))))), the folding enthalpy in data set [1] is -23.8 kcal/mol. In addition, in data set [2], the Tm came out at 42.1 °C.
The matching figures for GGATCTCGAAAGAGCTCC (((.(((....))).))): -31.7 kcal/mol and 44.5 °C.
The matching figures for GGATCTCGAAAGAGTCC (((.(((....)))))): -25.1 kcal/mol and 49.3 °C.
In the same order, the values of GGATCTGCGAAAGCATCC (((..(((....)))))) are -14.9 kcal/mol and 35.2 °C.
As to GGATCTGGAAACAGACCC ((.((((....)))).)), in data set [1], the folding enthalpy is -32.2 kcal/mol. In data set [2], the Tm was determined as 42 °C.
In the same order, the values of GGATGACGAAAGTCCTCC (((.(((....))).))) are -31.5 kcal/mol and 47.1 °C.
In the same order, the values of GGATGACGAAAGTCTTCC (((.(((....))).))) are -42.5 kcal/mol and 52.9 °C.
Turning to GGATGAGGAAACCCATCC (((((.(....).))))), in data set [1], the folding enthalpy was -30.3 kcal/mol. The Tm in data set [2] was determined as 44.6 °C.
In the same order, the values of GGATGAGGAAACTCACCC ((.((((....)))).)) are -22.3 kcal/mol and 39.6 °C.
The matching figures for GGATGAGGAAACTCATTC (.(((((....))))).): -23.7 kcal/mol and 41.6 °C.
In the case of GGATGCGAAAGCATATCC ((((((....)))..))), the folding enthalpy in data set [1] was -14.9 kcal/mol. Further, the Tm in data set [2] came to 43.8 °C.
The matching figures for GGATGCGGAAACGCACCC ((.((((....)))).)): -27.4 kcal/mol and 52.2 °C.
As for GGATGCGGAAACGTGTCC (((..((....))..))), the folding enthalpy in data set [1] is -34.9 kcal/mol. The Tm in data set [2] worked out at 48.4 °C.
The matching figures for GGATGGCCGAAAGGCTCC (((..(((....)))))): -11.6 kcal/mol and 37.3 °C.
In the same order, the values of GGATGGGAAACCATCC ((((((....)))))) are -37.3 kcal/mol and 59.2 °C.
The matching figures for GGATGGGGAAACCTATCC ((((.((....)).)))): -29.4 kcal/mol and 47.2 °C.
In the case of GGATGTGGAAACACATTC (.(((((....))))).), the folding enthalpy in data set [1] is -25.7 kcal/mol. The Tm in data set [2] is 47.6 °C.
Regarding GGATTACGAAAGTACTCC (((.(((....))).))), the folding enthalpy in data set [1] was -27.9 kcal/mol. For the same sequence, the Tm in data set [2] was 41.1 °C.
The matching figures for GGATTAGGAAACTGATCC ((((.((....)).)))): -33.7 kcal/mol and 41.8 °C.
The matching figures for GGATTCCCGAAAGGGTCC (((..(((....)))))): -14.6 kcal/mol and 39.3 °C.
The matching figures for GGATTCGAAAGAACATCC ((((((....)))..))): -14.1 kcal/mol and 29.4 °C.
Take GGATTCGAAAGAACCTCC ((((((....)))..))): the folding enthalpy in data set [1] was -16.7 kcal/mol. The Tm in data set [2] is 37.8 °C.
Consider GGATTCGAAAGAAGATCC ((((((....)))..))), for which, in data set [1], the folding enthalpy was -12.2 kcal/mol. Besides, in data set [2], the Tm was found to be 28.1 °C.
The matching figures for GGATTCGAAAGAATCTCC ((((((....)))..))): -14.2 kcal/mol and 43.8 °C.
With GGATTCGCGAAAGCGTCC (((..(((....)))))), the folding enthalpy in data set [1] was -10.7 kcal/mol. Besides, the Tm in data set [2] came to 29.5 °C.
Take GGATTCGGAAACGAGTTC (.(.(((....))).).): the folding enthalpy in data set [1] was -18.1 kcal/mol. Also, in data set [2], the Tm amounted to 28.7 °C.
In the same order, the values of GGATTGAAAAATCC (((((....))))) are -21.7 kcal/mol and 44.5 °C.
In the same order, the values of GGATTGGAAACAATCC ((((((....)))))) are -36.7 kcal/mol and 55.5 °C.
The matching figures for GGATTTACGAAAGTATCC (((..(((....)))))): -21 kcal/mol and 31 °C.
Take GGATTTCGAAAGAATCC (((.(((....)))))): the folding enthalpy in data set [1] is -28.8 kcal/mol. Besides, in data set [2], the Tm is 41.3 °C.
Regarding GGATTTGGAAACAAATCC (((((((....))))))), the folding enthalpy in data set [1] was -44.3 kcal/mol. For the same sequence, the Tm in data set [2] was determined as 58.2 °C.
Regarding GGATTTGGAAACAAATTC (.(((((....))))).), the folding enthalpy in data set [1] was -28.1 kcal/mol. Moreover, the Tm in data set [2] was found to be 40.1 °C.
In the same order, the values of GGATTTTCGAAAGAATCC (((..(((....)))))) are -17.7 kcal/mol and 31.4 °C.
In the same order, the values of GGCAAACGAAAGTTAGCC (((.(((....))).))) are -25.1 kcal/mol and 54.9 °C.
In the same order, the values of GGCAAACGAAAGTTGCC (((.(((....)))))) are -33.3 kcal/mol and 59.6 °C.
GGCAAAGAAATTTGCC ((((((....)))))): the folding enthalpy in data set [1] was -36.8 kcal/mol. Besides, the Tm in data set [2] stood at 56 °C.
The matching figures for GGCAACACGAAAGTGGCC (((..(((....)))))): -37.4 kcal/mol and 52.6 °C.
For GGCAACCGAAAGGTGGCC (((.(((....))).))), the folding enthalpy in data set [1] is -35 kcal/mol. Further, in data set [2], the Tm turned out to be 67.7 °C.
In the same order, the values of GGCAACGAAAGTTAAGCC ((((((....)))..))) are -24 kcal/mol and 45.7 °C.
As to GGCAACGAAAGTTACGCC ((((((....)))..))), the folding enthalpy in data set [1] is -24.2 kcal/mol. In addition, the Tm in data set [2] is 44.4 °C.
For GGCAACGAAAGTTATGCC ((((((....)))..))), the folding enthalpy in data set [1] was -24.2 kcal/mol. Moreover, in data set [2], the Tm was 46.3 °C.
As to GGCAACGGAAACACTGCC ((((..(....)..)))), the folding enthalpy in data set [1] was -15 kcal/mol. Also, the Tm in data set [2] was found to be 29.7 °C.
The matching figures for GGCAACGGAAACATCGCC (((.(.(....).).))): -16.7 kcal/mol and 24.5 °C.
The matching figures for GGCAACGGAAACGTCGCC (((.(((....))).))): -46.8 kcal/mol and 52.8 °C.
For GGCAAGCGAAAGCTGCC (((.(((....)))))), the folding enthalpy in data set [1] was -33.4 kcal/mol. Besides, the Tm in data set [2] is 68.9 °C.
In the same order, the values of GGCAAGGCGAAAGCCGCC (((..(((....)))))) are -13.6 kcal/mol and 59.6 °C.
Regarding GGCAATCGAAAGATAGCC (((.(((....))).))), in data set [1], the folding enthalpy was -31.8 kcal/mol. Further, the Tm in data set [2] was determined as 52.7 °C.
Regarding GGCAATCGAAAGATCGCC (((.(((....))).))), in data set [1], the folding enthalpy was -34.7 kcal/mol. In addition, the Tm in data set [2] was found to be 51 °C.
The matching figures for GGCAATGGAAACACTGCC ((((.((....)).)))): -33.2 kcal/mol and 44 °C.
In the case of GGCACAGGAAACTGTACC ((.((((....)))).)), the folding enthalpy in data set [1] is -29.6 kcal/mol. For the same sequence, the Tm in data set [2] is 44.3 °C.
With GGCACCCGAAAGGGAGCC (((.(((....))).))), in data set [1], the folding enthalpy is -32.6 kcal/mol. Further, the Tm in data set [2] came out at 68.6 °C.
The matching figures for GGCACCGAAAGGTAGCC ((((((....))).))): -36.9 kcal/mol and 61.4 °C.
The matching figures for GGCACCGAAAGGTCCGCC ((((((....)))..))): -20.4 kcal/mol and 55.2 °C.
On to GGCACCGAAAGGTTAGCC ((((((....)))..))), for which the folding enthalpy in data set [1] is -28.9 kcal/mol. Moreover, the Tm in data set [2] was 50.8 °C.
Turning to GGCACGGCGAAAGCCGCC (((..(((....)))))), the folding enthalpy in data set [1] was -8.23 kcal/mol. Further, the Tm in data set [2] was determined as 44.6 °C.
In the same order, the values of GGCACGGGAAACCATGCC ((((.((....)).)))) are -30.5 kcal/mol and 49.3 °C.
In the same order, the values of GGCACTCCGAAAGGAGCC (((..(((....)))))) are -9.55 kcal/mol and 35.2 °C.
Consider GGCAGACCGAAAGGTGCC (((..(((....)))))), for which the folding enthalpy in data set [1] was -35 kcal/mol. Moreover, the Tm in data set [2] amounted to 55.4 °C.
GGCAGAGGAAACTTTGCC ((((.((....)).)))): the folding enthalpy in data set [1] is -35.5 kcal/mol. Also, in data set [2], the Tm amounted to 48.6 °C.
As for GGCAGCGAAAGCTAAGCC ((((((....)))..))), in data set [1], the folding enthalpy is -25.2 kcal/mol. Further, the Tm in data set [2] stood at 55.6 °C.
The matching figures for GGCAGCGGAAACGCTGTC (.(((((....))))).): -17.6 kcal/mol and 67.2 °C.
Consider GGCAGGGGAAACCCCACC ((..(((....)))..)), for which the folding enthalpy in data set [1] is -16.5 kcal/mol. In addition, the Tm in data set [2] came out at 31.6 °C.
